The list is not random: actives were taken first. Their share in the collection is about 2.1%.
PfGluPho inh – PfG6PD (Plasmodium falciparum) enzyme inhibition; 350,000 tested, 0.78% active; inhibition, % at 20 µM; PfGluPho enzyme, NADPH resazurin-diaphorase fluorescence;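 active = inhibition reaching at least a set limit at 20 µM in the primary screen, cut at about 59% in these data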;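 also: 0% = DMSO wells with substrate and 100% = DMSO wells lacking glucose-6-phosphate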
UCH37 inh – blocks the human deubiquitinase UCH37. Q9Y5K5. purified proteasome/UCH37, Ub-AMC cleavage fluorescence. inhibition, % (test concentration not listed). 330,000 tested, 0.33% active. AID 588478;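 active = mean inhibition over replicate wells above about 20%, limit read from the data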;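 also: 0% = compound-free wells with enzyme and 100% = wells lacking proteasome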
Target sequence (Q9Y5K5 whole entry, looked up): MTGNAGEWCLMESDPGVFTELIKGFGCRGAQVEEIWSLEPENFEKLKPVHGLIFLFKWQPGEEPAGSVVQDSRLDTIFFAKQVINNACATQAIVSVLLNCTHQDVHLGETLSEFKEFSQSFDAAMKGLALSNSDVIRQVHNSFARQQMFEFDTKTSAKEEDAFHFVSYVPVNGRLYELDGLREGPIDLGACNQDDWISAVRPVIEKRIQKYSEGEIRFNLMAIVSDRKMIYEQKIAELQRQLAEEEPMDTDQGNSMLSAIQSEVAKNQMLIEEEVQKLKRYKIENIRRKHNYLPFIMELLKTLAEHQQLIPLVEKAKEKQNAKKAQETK
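Material: Human UCH37 enzyme supplied as purified proteasome complex | Schedule: 30 min compound-proteasome preincubation then 25 min substrate reaction, room temperature | Detection: AMC fluorescence from Ub-AMC cleavage, excitation 355 nm, emission 460 nm | Benchmarks: Wells without proteasome as full block, compound-free enzyme plus substrate as uninhibited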
Cardio protect – protects H9c2 cardiomyocytes from peroxide injury; H2O2 injury protection, ATPLite, 2 h; protection from H2O2 cell death, % at 20 µM; 360,000 tested, 0.63% active; AID 588492;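 active = compounds giving at least 50% protection of heart cells from peroxide-induced death in the single-dose screen, raw or plate-pattern-corrected value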;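 also: 0% = DMSO wells with peroxide and 100% = DMSO wells without peroxide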
HKDC1 inh – blocks human hexokinase HKDC1 activity; Q2TB90; recombinant HKDC1, G6PDH/diaphorase resazurin coupled fluorescence; inhibition, % at 20 µM; 340,000 tested, 0.16% active; AID 493160;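 active = inhibition above about 35% when tested at 20 µM, limit read from the data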;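 also: plate controls were DMSO wells with enzyme for no effect and DMSO wells lacking enzyme for full effect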
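System: Recombinant HKDC1 hexokinase | Amount: HKDC1 at 5 µg/mL | Reagent: Glucose with 1 mM ATP | Doses: Single 20 µM dose | Incubation: Reaction time 90 min, room temperature, protected from light | Signal: Coupled resazurin fluorescence, excitation 525 nm, emission 613 nm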
aDG glyco act – increases alpha dystroglycan glycosylation | activation, % at 10 µM | 360,000 tested, 0.22% active | Pro5-aDG cells, alpha-DG glycosylation AlphaScreen (IIH6); 0% Pro5, 100% B10-LARGE cell signal;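 active = activation of at least 8% versus controls, or a plate z-score of at least 8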;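 also: Pro5 are CHO cells carrying HIG-tagged alpha-DG that lacks glycosylation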
B2AR ag – activates human beta-2 adrenergic receptor causing internalization; P07550; Am2.2-beta2AR cells, FAP receptor internalization, flow cytometry; response, % (test concentration not listed); 340,000 tested, 0.43% active; AID 504454;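 active = response above a set limit, near 3 SD of response in nonfluorescent compounds, cut at about 42% in these data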
Numbers without * were called inactive; i = inactive; nt = no result given.

SMILES	PfGluPho inh	UCH37 inh	Cardio protect	HKDC1 inh	aDG glyco act	B2AR ag
CC1=C(C#N)c2nc(N)c(C#N)c(C)c2/C1=C\c1ccc(-c2ccccc2C(=O)O)o1	13	22*	-3	17	0	-6
COc1ccc(OCC(O)Cn2c(Br)nc3c2c(=O)[nH]c(=O)n3C)cc1 (stereo not given)	-5	-9	54*	-7	0	-7
CCOc1ccc(C(=O)Nc2cccc(C)n2)cc1	12	2	-34	-3	0	-8
COc1ccc2[nH]c(=O)c(CN(Cc3ccco3)C(c3nnnn3Cc3ccccc3)C(C)C)cc2c1 (stereo not given)	-31	-29	51*	10	1	-24
NC(=O)c1nsc(C(=O)N(c2ccccc2)C(C(=O)NCc2ccc(F)cc2)c2ccc(O)cc2)c1N (stereo not given)	20	-21	50*	-1	0	17
CCOc1cc(C=NN=C(N)N)ccc1OCc1ccc(Cl)cc1	nt	2	nt	nt	nt	nt
Cc1ccc(OCC(=O)NN=C/C=C/c2ccco2)cc1C	nt	8	nt	nt	nt	nt
CCC(c1nnnn1Cc1ccco1)N(Cc1cc2cc(C)cc(C)c2[nH]c1=O)CC1CCCO1 (stereo not given)	2	-2	62*	-4	0	-1
CC(C)c1ccc2c(c1)CCC1C(C)(CN)CCCC21C (stereo not given)	12	9	-21	1	0	43*
COc1ccc(OC)c(C=NNC(=O)c2cc3c(ccc4ccccc43)o2)c1	nt	i	nt	nt	nt	nt
Cc1occc1C(=O)NN=Cc1cccs1	nt	6	nt	nt	nt	nt
COC(=O)C1=C(C)NC(=S)NC1c1ccc(-c2cccc(Cl)c2)o1 (stereo not given)	-14	-2	0	14	0	51*
Cc1cc(N2C(=O)C=CC2=O)c([N+](=O)[O-])cc1C	91*	1	-13	-15	-1	24
CC1CCN(C(=O)COC(=O)c2ccc([N+](=O)[O-])o2)CC1	11	16	-4	1	0	2
C#CCOCCOCCOCCNc1nc(N2CCN(C(=O)CCCCCCCCCCNC(=O)[C@@H](CCSC)n3cc(CCO)nn3)CC2)nc(N2CCN(C(=O)CCCCCCCCCCNC(=O)[C@H](CCCN=C(N)N)n3cc(C[C@@H](C)CC)nn3)CC2)n1	69*	nt	7	10	0	58*
CCOC(=O)C1=c2/c(=C/c3ccncc3)c(N)c(C(=O)OC)n2C(=O)C(c2ccncc2)S1 (stereo not given)	-1	nt	55*	2	0	27
O=C(COC(=O)c1ccc(Br)o1)NCc1ccc(F)cc1	-12	2	7	0	0	9
Cc1cnn(-c2cc(NN=Cc3ccccc3F)ncn2)c1	nt	-2	nt	nt	nt	nt
NC(=O)c1cc2ccccc2o/c1=N\NC(=O)c1ccc(F)cc1	-4	nt	64*	2	0	-5
C(=N\n1cnc2ccccc21)/c1cccnc1	-7	nt	5	-3	0	-5
CC(C)(C)OC(=O)CNC(=O)c1[nH]cnc1C(=O)Nc1ccc(CNC(=O)OC(C)(C)C)cc1	15	-1	87*	1	-1	23
O=C(ON=Cc1ccc(Cl)cc1)C1CCCCC1	nt	3	nt	nt	nt	nt
O=C(CN1CCOCC1)N/N=C/c1c(O)ccc2ccccc12	-3	nt	69*	-17	0	8
Cn1c(=O)c2c(nc(SCC(=O)NCc3ccc4c(c3)OCO4)n2Cc2ccccc2)n(C)c1=O	4	5	3	-6	0	-6
Nn1cnnc1NN=Cc1ccc(F)cc1	nt	2	nt	nt	nt	nt
SMILES	PfGluPho inh	UCH37 inh	Cardio protect	HKDC1 inh	aDG glyco act	B2AR ag
CCCC(=NNC(=O)c1ccc(CSc2nncn2C)cc1)c1ccccc1	nt	1	nt	nt	nt	nt
COc1ccc(C(=O)NN=C(C)c2cccc(NC(=O)C(F)(F)F)c2)cc1	nt	0	nt	nt	nt	nt
CN(C(=O)Cn1nc(C(=O)O)c2ccccc2c1=O)C1(C#N)CCCCC1	-2	2	57*	-7	0	-3
N#CCCN(C(=O)CSc1n[nH]c(=O)[nH]c1=O)c1ccccc1	6	1	4	-8	0	-4
CC(C)(C)c1ccc(C(=O)CSc2nc3ccccc3c(=O)[nH]2)cc1	-9	-1	-5	9	1	-2
CC(=NNC(=O)CNS(=O)(=O)c1ccccc1)c1ccc(Br)cc1	nt	2	nt	nt	nt	nt
Cc1ccc(S(=O)(=O)NN2C(=O)/C(=C/c3ccc(C(=O)O)cc3)SC2=S)cc1	-18	21*	0	5	0	-1
O=C(NN=Cc1cc([N+](=O)[O-])ccc1O)c1ccc(COc2ccc3c(c2)CCC3)o1	nt	4	nt	nt	nt	nt
CCOC(=O)C1=C(C)NC(=S)NC1c1ccc(-c2ccc(Cl)cc2)o1 (stereo not given)	25	0	-19	15	0	-4
Cc1ccc(C)c(-n2c(C)cc(C=NNC(=O)c3c(C)nc4cc(C)ccn34)c2C)c1	nt	3	nt	nt	nt	nt
C#CCOCCOCCOCCNc1nc(N2CCN(C(=O)C(Cc3cc4ccccc4[nH]3)n3cc(C(N)C(C)CC)nn3)CC2)nc(N2CCN(C(=O)C(Cc3cc4ccccc4[nH]3)n3cc(C(N)C(C)CC)nn3)CC2)n1 (stereo not given)	61*	4	-1	28	0	28
COc1ccc(-c2cc(C(=O)NN=Cc3cccnc3)c3ccccc3n2)cc1	nt	-53	nt	nt	nt	nt
O=C(NN=C/C=C/c1ccccc1)c1ccccc1Br	nt	8	nt	nt	nt	nt
Cc1ccc(NC(=S)C2=C(O)c3sccc3N(C)S2(=O)=O)cc1	-24	24*	-10	0	0	6
O=C(COc1ccccc1C(=O)O)Nc1cccc2ccccc12	-15	3	-1	0	0	-10
O=[N+]([O-])c1c(Nc2ccccc2O)cc(Cl)c2nonc12	39	12	-26	11	0	105*
Cc1sc2nc(SCC(=O)N3CCCC3)[nH]c(=O)c2c1C	5	3	80*	0	0	1
Cc1ccc(C=NNC(=O)c2c(C)nc3ccc(Br)cn23)cc1	nt	2	nt	nt	nt	nt
O=C(c1ccncc1)c1ccc(N2CCN(C3CC(=O)N(Cc4cccs4)C3=O)CC2)cc1 (stereo not given)	-5	8	-2	8	0	11
Cc1cnc(C=O)c2cccc([N+](=O)[O-])c12	22	nt	57*	nt	0	nt
CCOc1cc(C=NNC(N)=O)cc(Br)c1OCC(=O)Nc1cccc2ccccc12	nt	0	nt	nt	nt	nt
Cc1cc(C(=O)N/N=C/c2cc(Br)ccc2OC(=O)c2ccccc2)n[nH]1	-9	nt	56*	-11	1	3
CCOC(=O)c1c(C)oc2c1c1c(c3ccccc32)OCN(Cc2ccccn2)C1	23	3	54*	23	1	-8
CC(C)(C)c1cc(C(=O)NN=Cc2ccccc2O)n(-c2ccccc2)n1	nt	-16	nt	nt	nt	nt
O=C(Nc1nc(-c2ccccc2)cs1)c1cccnc1	-1	-9	14	-3	0	-4
Cc1cccc(OCC(=O)NCC(=O)N/N=C/c2cc(Br)cc(Br)c2O)c1	-25	nt	59*	-27	0	9
COc1cc(/C=N/NC(=O)c2sc(N)c(C#N)c2C)ccc1O	15	nt	54*	10	0	20
COc1cccc(C(C)=NNc2ncc(Cl)cc2Cl)c1	nt	5	nt	nt	nt	nt
NC1=NC(=O)/C(=C\c2ccc(O)c([N+](=O)[O-])c2)S1	1	24*	5	16	0	4

Assay outcomes deposited in PubChem BioAssay by several laboratories.
